Reference: article PMC2677731 (Molecular cell, 2009)
“Also recorded” adds a separate entry of the source.

Experiments:
[1] = tested on: human genome (ENCODE array); assay: ChIP-chip, ENCODE tiled arrays; type: cell-based; conditions: doxorubicin treatment
In short: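 ChIP DNA from human cells expressing wild-type or ΔPHD2 JADE1L, with or without doxorubicin, was amplified, labelled and hybridised to […] human ENCODE tiled arrays. Analysis followed the array maker's standard protocol. Significant binding peaks were counted by position on the gene body, or by distance from TSS/TES when outside coding regions.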

set1 chromatin = assay: HAT assay on set1; type: biochemical, yeast; conditions: chromatin 500 ng, lacking H3K4me
In short: (§1)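 For acetyltransferase reactions, wild-type or mutant JADE1 complexes were immunopurified from co-transfected cells. They were incubated with 500 ng of native chromatin purified from yeast cells. Assays otherwise followed an earlier published protocol.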

[2] = tested on: native wild type chromatin; assay: HAT assay on wild type yeast native chromatin; type: biochemical; conditions: chromatin 500 ng, fluorography
In short: as §1

endogenous chromatin = assay: In vivo association with endogenous chromatin; type: cell-based
In short: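 Tagged JADE1L or JADE1S complexes, wild-type or mutant, were immunopurified from co-transfected human cells. Co-purifying endogenous core histones and complex subunits were resolved by gel staining. Western blots with specific antibodies, including for H3K36me3, followed.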

native chromatin = assay: Chromatin pull-down, yeast wild type native chromatin; type: binding; conditions: H3-tail dependent, western blot
In short: (§2)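 Immunopurified JADE1L or JADE1S complexes from co-transfected cells, normalised by gel, were incubated with purified native chromatin. Chromatin came from yeast (wild type or set1, lacking H3K4me) or from human cells.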

human native chromatin = assay: Chromatin pull-down, human native chromatin; type: binding
In short: as §2

COc1cccc2c1C(=O)c1c(O)c3c(c(O)c1C2=O)C[C@@](O)(C(=O)CO)C[C@@H]3O[C@H]1C[C@H](N)[C@H](O)[C@H](C)O1 [doxorubicin]
JADE1L binding at menin gene [1]: seems to be induced

B1: JADE1S: natural smaller 509 amino acid-protein produced by an abundant mRNA splice variant; dimeric complex with HBO1 (protein)
chain: MKRGRLPSSSEDSDDNGSLSTTWSQNSRSQHRRSSCSRHEDRKPSEVFRTDLITAMKLHDSYQLNPDEYYVLADPWRQEWEKGVQVPVSPGTIPQPVARVVSEEKSLMFIRPKKYIVSSGSEPPELGYVDIRTLADSVCRYDLNDMDAAWLELTNEEFKEMGMPELDEYTMERVLEEFEQRCYDNMNHAIETEEGLGIEYDEDVVCDVCQSPDGEDGNEMVFCDKCNICVHQACYGILKVPEGSWLCRTCALGVQPKCLLCPKKGGAMKPTRSGTKWVHVSCALWIPEVSIGSPEKMEPITKVSHIPSSRWALVCSLCNEKFGASIQCSVKNCRTAFHVTCAFDRGLEMKTILAENDEVKFKSYCPKHSSHRKPEESLGKGAAQENGAPECSPRNPLEPFASLEQNREEAHRVSVRKQKLQQLEDEFYTFVNLLDVARALRLPEEVVDFLYQYWKLKRKVNFNKPLITPKKDEEDNLAKREQDVLFRRLQLFTHLRQDLERVMIDTDTL
HAT activity on set1 yeast chromatin (set1 chromatin): highly active; also recorded: equivalent acetyltransferase activity
HAT activity on wild type yeast chromatin [2]: much less active than the JADE1L complex
co-purification of core histones (endogenous chromatin; immunopurified complexes, gel staining): a full set of core histones co-purified
level of H3K36me3-containing chromatin bound in vivo (endogenous chromatin; western blot, relative to JADE1L): much higher; also recorded: significantly more H3K36me3 signal
binding to yeast native chromatin (native chromatin): efficiently pulled down yeast chromatin
binding to H3K36me3-containing human chromatin in vitro (human native chromatin): can bind H3K36me3-containing chromatin in vitro
